Compounds with a hit are over-represented: about 1.9% of the library has one in this group of screens.
TbMetRS inhib: blocks T. brucei methionyl-tRNA synthetase activity; purified T. brucei MetRS, ATP depletion, Kinase-Glo luminescence; inhibition, % at 11.9 µM; 360,000 tested, 0.4% active;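 active = inhibition above a per-plate cutoff of the control wells' mean inhibition plus 3 SD, cut at about 5.5% in these data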;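 note: 0% = DMSO wells median and 100% = median of wells with control inhibitor compound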
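Material – parasite MetRS enzyme · Medium – HEPES-MgCl2-KCl buffer plus DTT, spermine, BSA, pyrophosphatase · Reagent – ATP, methionine and E. coli bulk tRNA substrates · Times – 15 min enzyme-compound preincubation, 2 h reaction, 10 min detection, 25 °C · Measured by – luminescence of leftover ATP · Evaluation – percent inhibition relative to median high and low control wells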
PLCg1 inh: inhibitors of human phospholipase C gamma1; P19174; purified PLC-gamma1, fluorogenic substrate, fluorescence; inhibition, % at 12.2 µM; 370,000 tested, 0.84% active; AID 720700; in the data active = inhibition above about 9.5%
PLC-beta3 inh: inhibitors of human phospholipase C beta3; Purified PLC-beta3, fluorogenic substrate, fluorescence; inhibition, % at 12.2 µM; 370,000 tested, 0.18% active; AID 720704; in the data active = inhibition above about 11%;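 note: 0% = median of compound wells on plate and 100% = full blocker control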
HGIII-sPLA2 inh: Inhibits HGIII-sPLA2 liposome hydrolysis, primary screen; inhibition, % at 12.2 µM; AID 743126; 370,000 tested, 0.56% active; QFRET BODIPY PC-A2 liposome hydrolysis, fluorescence;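 active = inhibition above mean plus 3 SD of compounds lying within the high and low control bounds, cut at about 19% in these data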;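 note: 0% = median of test compound wells and 100% = no enzyme DMSO wells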
Target sequence (Q9NZ20 whole entry, looked up): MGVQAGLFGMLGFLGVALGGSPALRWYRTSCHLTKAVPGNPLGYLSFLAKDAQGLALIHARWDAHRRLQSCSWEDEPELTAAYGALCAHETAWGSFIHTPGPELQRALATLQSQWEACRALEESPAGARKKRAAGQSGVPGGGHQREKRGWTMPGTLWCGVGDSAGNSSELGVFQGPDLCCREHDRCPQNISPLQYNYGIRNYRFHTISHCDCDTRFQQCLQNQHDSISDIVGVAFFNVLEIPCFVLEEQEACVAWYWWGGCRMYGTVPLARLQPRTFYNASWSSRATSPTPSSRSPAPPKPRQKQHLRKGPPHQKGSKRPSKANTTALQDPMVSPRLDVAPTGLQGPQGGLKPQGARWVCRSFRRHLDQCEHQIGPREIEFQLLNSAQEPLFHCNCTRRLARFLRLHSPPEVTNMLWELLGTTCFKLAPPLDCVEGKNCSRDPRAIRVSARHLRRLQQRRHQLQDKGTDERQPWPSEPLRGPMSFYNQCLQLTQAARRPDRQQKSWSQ
Tb MetRS conf: Trypanosoma brucei MetRS inhibition confirmed. shares compounds with TbMetRS inhib. 1,400 tested, 93% active. T. brucei MetRS enzyme, luminescence (ATP depletion). inhibition, % at 11.9 µM. AID 624412; in the data active = inhibition above about 7%
Jurkat cytotox: kills Jurkat cells in T. brucei MetRS counterscreen; 1,400 tested, 12% active; shares compounds with TbMetRS inhib; inhibition, % at 8.3 µM; Jurkat cells viability, ATP luminescence; in the data active = inhibition above about 15%;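 note: 0% = vehicle and 100% = reference inhibitor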
TbMetRS FP orth: T. brucei MetRS inhibition, orthogonal assay; 1,400 tested, 44% active; inhibition, % at 11.9 µM; AID 651607; shares compounds with TbMetRS inhib; purified T. brucei MetRS, fluorescence polarization; in the data active = inhibition above about 17%;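 note: 0% = vehicle wells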
An asterisk follows results filed as active; . = no result given.

SMILES	TbMetRS inhib	PLCg1 inh	PLC-beta3 inh	HGIII-sPLA2 inh	Tb MetRS conf	Jurkat cytotox	TbMetRS FP orth
Cc1cc(C(=O)O[C@@H]2CCC[C@]3(C(=O)N(Cc4ccccc4)c4ccccc43)[C@H]2NC(=O)CCc2ccccc2)no1	.	-1	3	-1	.	.	.
O=C(Cc1ccc([N+](=O)[O-])cc1)N/N=C/c1cccnc1	-1	1	-5	5	.	.	.
Cc1cc(C)nc(NS(=O)(=O)c2ccc(NC(=O)Nc3ccccc3)cc2)n1	13*	-3	-4	-24	16*	2	5
O=C(NNC(=O)c1ccncc1)Nc1ccccc1	0	0	-2	-3	.	.	.
Cc1ccc2c(c1)c1nnc(SCC(=O)Nc3cccc(Cl)c3C)nc1n2CC(=O)O	23*	1	-6	-2	65*	-7	33*
CCOC(=O)[C@]12CCCCC/C=C\1N(CCc1ccc(Cl)cc1)C(=O)[C@H]2CC(=O)NCCCOC	.	1	3	-9	.	.	.
O=C1c2cc(CO)cc(O)c2C(=O)c2c(O[C@@H]3OC(CO)[C@@H](O)[C@@H](O)[C@@H]3O)cccc21 (stereo not given in full)	0	-4	-8	-1	.	.	.
Cc1nc(NC(=O)CSc2ccc(-c3nc4ccccc4[nH]3)cn2)sc1C	19*	-7	-9	-4	36*	12	11
O=C(OCc1cn(Cc2c(F)cccc2F)nn1)N1CCOCC1	.	3	2	6	.	.	.
Cc1cc(NC(=O)c2ccc(Cl)cc2Cl)n(CCC#N)n1	6.4*	4	-2	1	13*	5	12
Fc1ccc2[nH]c3c(NCCN4CCOCC4)ncnc3c2c1	27*	.	.	.	47*	14	20*
Clc1ccc(CN2CCC(c3nc4ccc(Cl)cc4[nH]3)CC2)cc1	8.4*	1	-2	-14	17*	21*	0
O=C(Nc1cccc2ncccc12)c1ccc(Br)c([N+](=O)[O-])c1	31*	-1	2	-2	56*	22*	35*
O=C(CN1CCN(CCC(=O)Nc2ccccc2F)CC1)Nc1ccc(Cl)cc1	6.4*	-1	0	0	-1	9	3
O=C(CCc1nc(-c2ccccc2F)no1)NCCc1ccccc1F	.	0	-2	2	.	.	.
Nc1cc(C(=O)OCC(=O)NCc2ccc(F)cc2)ccc1Cl	43*	-23	-31	1	63*	-4	34*
Cc1ccc(CSCc2nc3ccccc3[nH]2)cc1	0	1	1	-6	.	.	.
O=C(/C=C/c1ccc(F)cc1)NC(=S)Nc1ccccc1	1	-9	-4	-5	.	.	.
N#Cc1cccc(NC(=O)OC2CC3CC2[C@H]2CCCCN2C3)c1 (stereo not given in full)	.	5	3	0	.	.	.
CCOc1ccc(-n2c(SCC(=O)NCc3ccco3)nnc2-c2c[nH]c3ccccc23)cc1	12*	3	4	-27	11*	2	7
CCCCCCCCN1C(=O)[C@@H](CC(=O)N2CCCCC2)C[C@@]2(C(=O)OC)C1=C[C@H](C(C)C)O[C@@H]2C1CC1	.	0	2	-4	.	.	.
C/C(CC(=O)Nc1ccc(Cl)c(C(F)(F)F)c1)=N\NC(=O)c1ccccc1O	16*	-26	-29	-16	93*	28*	91*
COCCNC(=O)c1c[nH]c2ccc(S(=O)(=O)N3CCOCC3)cc2c1=O	1	0	-1	1	.	.	.
Cc1[nH]c2ccccc2c1C(=O)C(=O)N1CCN(c2cccc(Cl)c2)CC1	7.1*	13*	-1	-28	15*	-2	3
CC(=O)C1=C(O)CCCC1=NCc1nc2ccccc2[nH]1	6.2*	1	-10	5	12*	-6	9
SMILES	TbMetRS inhib	PLCg1 inh	PLC-beta3 inh	HGIII-sPLA2 inh	Tb MetRS conf	Jurkat cytotox	TbMetRS FP orth
Cc1ccc2nc(/C(C#N)=C/c3ccc(-c4ccccc4C(=O)O)o3)[nH]c2c1	6.0*	-193	-248	-18	22*	4	4
c1ccc2cc(OCc3nc4ccccc4[nH]3)ccc2c1	6.0*	3	2	-9	6.8*	4	9
Cc1csc(CNc2ncnc3ccc(-c4ccccc4Cl)cc23)c1	6.0*	0	-1	-5	25*	4	20*
O=C1CC(SCc2nc3ccccc3[nH]2)C(=O)N1c1cccc(Cl)c1 (stereo not given)	80*	-153	-153	-9	91*	-1	61*
O=C(NCCSCc1ccco1)Nc1ccc(Cl)cc1	6.4*	0	1	-12	16*	4	8
CC(Oc1ccc2c(-c3ccccc3)cc(=O)oc2c1)C(=O)NC(Cc1c[nH]c2ccc(O)cc12)C(=O)O (stereo not given)	7.4*	-9	-12	-41	17*	-4	7
C[C@H](CO)N1C[C@H](C)[C@@H](CN(C)S(C)(=O)=O)OCc2cn(nn2)CCCC1=O	.	1	1	2	.	.	.
O=C(CSc1nc2ncc(Br)cc2[nH]1)c1ccc([N+](=O)[O-])cc1	18*	-2	-1	-25	52*	2	24*
COC(=O)[C@]12C[C@H](CC(=O)N3CCN(C(=O)c4ccco4)CC3)C(=O)N(CCc3ccc(OC)c(OC)c3)C1=C[C@H](C(C)C)O[C@@H]2C1CC1	.	0	-1	-6	.	.	.
Cn1c(SCC(=O)c2c(N)n(C)c(=O)n(C)c2=O)nnc1-c1ccccc1F	0	-1	-2	4	.	.	.
O=C(NCC1CCCCC1)c1ccc([N+](=O)[O-])cc1	0	3	-2	1	.	.	.
O=C1N(Cc2cccc(Cl)c2)C[C@@H]2C[C@@H](c3c[nH]c4ccccc34)N3CCC[C@@]123	5.9*	-14	-16	-16	11*	5	8
Cc1ccc2[nH]c(CSc3ccccc3)cc(=O)c2c1	11*	0	1	5	23*	5	-2
COc1ccc(C)cc1NC(=O)CNC(c1ccccc1)c1ccccc1	0	1	1	-6	.	.	.
COc1ccccc1C(=O)n1ccc2ccc(-c3ccc4ccn(Cc5ccc(C#N)cc5)c4c3)cc21	.	-113	-170	0	.	.	.
Cc1ccc(-c2nc(C3CCCN(S(=O)(=O)c4cccs4)C3)no2)cc1 (stereo not given)	.	1	-4	12	.	.	.
Cc1cccc(-n2[nH]c3c4c(ccc3c2=O)C(=O)c2ccccc2C4=O)c1	0	1	2	3	.	.	.

Compound activity: PubChem BioAssay, The Scripps Research Institute Molecular Screening Center
